Experimental data as given in ChEMBL document CHEMBL4364341, “Radiosensitization of Head and Neck Squamous Cell Carcinoma (HNSCC) by a Podophyllotoxin” (ACS Med Chem Lett, 2019).
Calls of active or inactive are those of the source. The rule behind the calls is not given here.

Columns and labels:
FaDu [1] = test: Antiproliferative activity against human FADU cells assessed as fractional inhibition at 0.05 uM after 6 days in absence of irradiation by MTT assay; format: functional
Summary of the method: (§1)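 FaDu or SCC-25 cells were grown in DMEM with 10% FBS at 37 °C and 5% CO2. They were seeded at 1000 cells/well in 96-well plates for 24 h, then dosed with compound (fresh DMSO stock diluted in medium) or vehicle. After 1 h, X-rays were given with a sliding 5 mm lead shield, so one plate held 0, 2.5, 5 and 10 Gy columns. After 6 days, MTT (0.5 mg/mL, 45 min) was added, then DMSO, and A570 was read. Values were normalised to the unirradiated vehicle control. Fractional inhibition = 1 − surviving fraction.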

FaDu [2] = test: Synergistic antiproliferative activity against human FADU cells assessed as combination index at 0.005 uM preincubated for 1 hr followed by irradiation with 2.5 Gy IR and measured after 6 days by MTT assay; format: functional
Summary of the method: (§2)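 Combination index was calculated by the Chou–Talalay median-effect method from the 6-day MTT viability data of the single-plate compound/X-ray (2.5, 5, 10 Gy) design. CI < 1 denotes synergy, CI = 1 additivity and CI > 1 antagonism.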

SCC-25 [3] = test: Antiproliferative activity against human SCC25 cells assessed as fractional inhibition at 0.005 uM after 6 days in absence of irradiation by MTT assay; format: functional; summary of the method: as §1
SCC-25 [4] = test: Synergistic antiproliferative activity against human SCC25 cells assessed as fractional inhibition at 0.005 uM preincubated for 1 hr followed by irradiation with 5 Gy IR and measured after 6 days by MTT assay (reference value: 0.133); format: functional
Summary of the method: (§3)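 SCC-25 cells seeded 1000/well in 96-well plates in DMEM/10% FBS and left 24 h. Drug or vehicle added, then after 1 h X-irradiated to 2.5, 5 or 10 Gy on one plate using a shifted lead shield. Plates incubated 6 days, then MTT (0.5 mg/mL, 45 min), DMSO solubilisation, absorbance at 570 nm. Fractional inhibition = 1 − fraction of surviving cells.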

SCC-25 [5] = test: Synergistic antiproliferative activity against human SCC25 cells assessed as reduction in cell viability at 1 uM preincubated for 1 hr followed by irradiation with 5 Gy IR and measured after 6 days by MTT assay relative to control; conditions: SCC-25, light or radiation study
FaDu [6] = test: Synergistic antiproliferative activity against human FADU cells assessed as fractional inhibition at 0.5 uM preincubated for 1 hr followed by irradiation with 10 Gy IR and measured after 6 days by MTT assay (reference value: 0.388); format: functional; summary of the method: as §1
SCC-25 [7] = test: Synergistic induction of cell cycle arrest in human SCC25 cells assessed as decrease in accumulation at S phase at 0.5 uM followed irradiation with 5Gy IR incubated for 24 hrs by propidium iodide staining based flow cytometry; format: functional
Summary of the method: (§4)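 FaDu or SCC-25 cells, untreated, given 5 Gy IR, drug, or drug plus 5 Gy. Cell-cycle distribution by propidium iodide staining and flow cytometry at 6 h and 24 h after treatment. G0/G1, S and G2/M fractions compared with control by t test.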

SCC-25 [8] = test: Antiproliferative activity against human SCC25 cells assessed as fractional inhibition at 5 uM after 6 days in absence of irradiation by MTT assay; format: functional; summary of the method: as §1
FaDu [9] = test: Synergistic antiproliferative activity against human FADU cells assessed as fractional inhibition at 0.05 uM preincubated for 1 hr followed by irradiation with 10 Gy IR and measured after 6 days by MTT assay (reference value: 0.388); format: functional; summary of the method: as §1
SCC-25 [10] = test: Synergistic antiproliferative activity against human SCC25 cells assessed as combination index at 5 uM preincubated for 1 hr followed by irradiation with 10 Gy IR and measured after 6 days by MTT assay; format: functional
Summary of the method: (§5)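 SCC-25 cells grown in DMEM with 10% FBS at 37 °C, 5% CO2, seeded 1000 cells/well in 96-well plates and left 24 h. Drug in DMSO, diluted in complete medium, added 1 h before X-irradiation. A movable 5 mm lead shield gave 0, 2.5, 5 or 10 Gy on one plate. After 6 days, MTT readout at 570 nm. Combination index by Chou–Talalay from viability data.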

FaDu [11] = test: Synergistic induction of apoptosis in human FADU cells assessed as decrease in Bcl2 at 0.5 uM followed by irradiation with 5 Gy IR incubated for 48 hrs by immunoblot analysis; format: functional, cell-based
Summary of the method: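 FaDu cells received drug, 5 Gy IR, or both; vehicle-only controls. Lysates collected after 48 h and immunoblotted with primary antibodies to NRF2, cyclin B1, CDK1, Bax and Bcl-2. Membranes stripped and reprobed for beta-actin as loading control.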

SCC-25 [12] = test: Synergistic antiproliferative activity against human SCC25 cells assessed as fractional inhibition at 0.5 uM preincubated for 1 hr followed by irradiation with 10 Gy IR and measured after 6 days by MTT assay (reference value: 0.347); format: functional; summary of the method: as §3
SCC-25 [13] = test: Synergistic antiproliferative activity against human SCC25 cells assessed as combination index at 0.5 uM preincubated for 1 hr followed by irradiation with 2.5 Gy IR and measured after 6 days by MTT assay; format: functional; summary of the method: as §5
FaDu [14] = test: Synergistic induction of cell cycle arrest in human FADU cells assessed as decrease in accumulation at G0/G1 phase at 0.5 uM followed irradiation with 5Gy IR incubated for 24 hrs by propidium iodide staining based flow cytometry; format: functional; summary of the method: as §4
FaDu [15] = test: Induction of apoptosis in human FADU cells assessed as increase in Bax at 0.5 uM followed by irradiation with 5 Gy IR incubated for 48 hrs by immunoblot analysis; format: functional, cell-based
Summary of the method: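 FaDu cells received compound at 0.5 μM, 5 Gy IR, or both. After 48 h, lysates were immunoblotted for NRF2, cyclin B1, CDK1, Bax and Bcl-2. Membranes were then stripped and reprobed for β-actin as the loading control.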

SCC-25 [16] = test: Synergistic antiproliferative activity against human SCC25 cells assessed as combination index at 0.05 uM preincubated for 1 hr followed by irradiation with 5 Gy IR and measured after 6 days by MTT assay; format: functional; summary of the method: as §5
FaDu [17] = test: Synergistic antiproliferative activity against human FADU cells assessed as combination index at 0.005 uM preincubated for 1 hr followed by irradiation with 10 Gy IR and measured after 6 days by MTT assay; format: functional; summary of the method: as §2
FaDu [18] = test: Synergistic antiproliferative activity against human FADU cells assessed as combination index at 0.5 uM preincubated for 1 hr followed by irradiation with 10 Gy IR and measured after 6 days by MTT assay; format: functional; summary of the method: as §2
FaDu [19] = test: Synergistic antiproliferative activity against human FADU cells assessed as reduction in cell viability at 1 uM preincubated for 1 hr followed by irradiation with 2.5 Gy IR and measured after 6 days by MTT assay relative to control; format: functional; conditions: light or radiation study; summary of the method: as §1
FaDu [20] = test: Synergistic antiproliferative activity against human FADU cells assessed as combination index at 0.05 uM preincubated for 1 hr followed by irradiation with 5 Gy IR and measured after 6 days by MTT assay; format: functional; summary of the method: as §2
SCC-25 [21] = test: Synergistic antiproliferative activity against human SCC25 cells assessed as fractional inhibition at 0.005 uM preincubated for 1 hr followed by irradiation with 10 Gy IR and measured after 6 days by MTT assay (reference value: 0.347); format: functional; summary of the method: as §3

With COc1ccc2c(c1)N(CCO)C1=C(C(=O)OC1)C2c1ccccc1 (stereo unspecified) the “fractional inhibitory concentration index (FICI)” value (FaDu [1]) was 0.186, the CI (FaDu [2]) was 0.406 and the “fractional inhibitory concentration index (FICI)” value (SCC-25 [3]) was 0.009. For the same compound, the “fractional inhibitory concentration index (FICI)” value (SCC-25 [4]) was 0.157, the inhibition at 1 µM (SCC-25 [5]) was 65% and the “fractional inhibitory concentration index (FICI)” value (FaDu [6]) was 0.613. The Activity (SCC-25 [7]) was “Active”, the “fractional inhibitory concentration index (FICI)” value (SCC-25 [8]) was 0.744 and the “fractional inhibitory concentration index (FICI)” value (FaDu [9]) was 0.452. For the same compound, the CI (SCC-25 [10]) was 1.017, the Activity (FaDu [11]) was “Active” and the “fractional inhibitory concentration index (FICI)” value (SCC-25 [12]) was 0.713. For the same compound, the CI (SCC-25 [13]) was 0.386, the Activity (FaDu [14]) was “Active” and the Activity (FaDu [15]) was “Active”. The CI (SCC-25 [16]) was 1.753, the CI (FaDu [17]) was 0.856 and the CI (FaDu [18]) was 0.319. The inhibition at 1 µM (FaDu [19]) was 30%, the CI (FaDu [20]) was 1.18 and the “fractional inhibitory concentration index (FICI)” value (SCC-25 [21]) was 0.388.
